Data set [1] is described as follows: Solubility of the compound in water at pH 7. The format is physicochemical.
Data set [2] is described as follows: Cytotoxicity against human MT2 cells infected with wild-type HIV1 NL4-3 measured 48 hrs by MTT assay. The data set is classed as cell-based. For orientation: Tetrazolium dyes change colour on reduction, which living cells bring about.
The test system of data set [3] is Human immunodeficiency virus 1. Put plainly: Antiviral activity against HIV1 NL4-3 harboring Y181C mutant infected in human MT2 cells measured 5 days post-infection by MTT assay. Particulars: for pEC50: Human immunodeficiency virus 1, NL4-3, MT2, 5 days, read-out: EC50; call rule not given here.
Data set [4] in a line: Cytotoxicity against human MT2 cells infected with HIV1 NL4-3 harboring Y181C mutant measured 48 hrs by MTT assay. The data set is classed as cell-based.
The target in data set [5] is Human immunodeficiency virus type 1 reverse transcriptase (Human immunodeficiency virus 1, UniProt Q72547, Y181C). The data set is described as follows: Inhibition of recombinant HIV1 reverse transcriptase p66/p51 Y181C mutant expressed in Escherichia coli BL21 (DE3) pLysS cells preincubated followed by primer/template addition and measured after 30 mins by picogreen dye-based fluorescence assay. Summed up:
(§1)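 RT pre-incubated with inhibitor at increasing concentrations to allow binding. Reaction started by adding substrate and co-substrates, run 30 min at 10 nM active-site RT, then quenched with EDTA. dsDNA product read as RFU with PicoGreen dye. Each concentration in triplicate, with a pre-quenched negative control. IC50 from a quadratic inhibition curve fit.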

In data set [6] the target is Human immunodeficiency virus type 1 reverse transcriptase (Human immunodeficiency virus 1, UniProt Q72547). The data set is described as follows: Inhibition of recombinant HIV1 reverse transcriptase p66/p51 expressed in Escherichia coli BL21 (DE3) pLysS cells preincubated followed by primer/template addition and measured after 30 mins by picogreen dye-based fluorescence assay. The method, boiled down: as §1

Data set [7] deals with Human immunodeficiency virus 1. Put plainly: Antiviral activity against wild-type HIV1 NL4-3 infected in human MT2 cells measured 5 days post-infection by MTT assay. Particulars: for pEC50: Human immunodeficiency virus 1, NL4-3, MT2, 5 days.

pEC50, pIC50: −log10 of the molar value. In brackets after ≈: the same amount, converted by molar mass.

As usually defined, the solubility is the dissolved amount per volume that the medium holds. A word on the CC50: it is the concentration at which the toxic effect on the cells reaches its halfway point. Higher therefore signals better tolerance by the cells. By pEC50 is commonly meant the EC50 on a negative log10 scale, so that one unit is a factor of ten. The term pIC50 denotes the IC50 on a negative log10 scale, so that one unit is a factor of ten.

As for `Cc1cc(C#N)cc(C)c1Oc1nc(Nc2ccc(C#N)cc2)nc(N)c1Br` [ETRAVIRINE], the solubility in data set [1] was less than 1 µg/mL.

As for `Cc1cc(/C=C/C#N)cc(C)c1Nc1ccnc(Nc2ccc(C#N)cc2)n1` [RILPIVIRINE], the midpoint of cytotoxicity in data set [2], the CC50 at 48 h, lay at 8000 nM. In data set [3], the pEC50 is […].

For `N#Cc1cc2c(Oc3ccc(F)cc3OCCn3ccc(=O)[nH]c3=O)cc(F)cn2c1`, the figures for the CC50 at 48 h in data set [4] and in data set [2] were 55000 nM and 90000 nM, respectively. In data set [1], this compound showed a solubility of 43.8 µg/mL (≈ 103 µM). Further, the negative-log IC50 (pIC50) in data set [5] is 8.26; in data set [6], 8.35. For the same compound, the Activity result in data set [3] and in data set [7] was “Dose-dependent effect” each time. Also, the pEC50 was 8.49 in data set [3] and 8.33 in data set [7].

As for `Cc1ccnc2c1NC(=O)c1cccnc1N2C1CC1` [NEVIRAPINE], the CC50 at 48 h in data set [2] is greater than 100000 nM. In data set [3], the EC50 entry is given as “Not Active”. The same compound showed a pEC50 in data set [7] of 6.52.
